Data as given in article PMC6008213 (Biochemistry, 2018).
Positions count from the first letter of the chain named.

What was measured:
TG2 = conditions: reported value; cited from earlier work
[1] = target: T1, C230S mutant of human TG2 (Homo sapiens, UniProt P21980, C230S); assay: Deamidation activity of the C230S mutant of TG2 after cystamine treatment; type: biochemical; conditions: 10-fold molar excess of cystamine, 30 min; pH 7.6, 22 °C
T1 sequence (P21980 1-687 C230S): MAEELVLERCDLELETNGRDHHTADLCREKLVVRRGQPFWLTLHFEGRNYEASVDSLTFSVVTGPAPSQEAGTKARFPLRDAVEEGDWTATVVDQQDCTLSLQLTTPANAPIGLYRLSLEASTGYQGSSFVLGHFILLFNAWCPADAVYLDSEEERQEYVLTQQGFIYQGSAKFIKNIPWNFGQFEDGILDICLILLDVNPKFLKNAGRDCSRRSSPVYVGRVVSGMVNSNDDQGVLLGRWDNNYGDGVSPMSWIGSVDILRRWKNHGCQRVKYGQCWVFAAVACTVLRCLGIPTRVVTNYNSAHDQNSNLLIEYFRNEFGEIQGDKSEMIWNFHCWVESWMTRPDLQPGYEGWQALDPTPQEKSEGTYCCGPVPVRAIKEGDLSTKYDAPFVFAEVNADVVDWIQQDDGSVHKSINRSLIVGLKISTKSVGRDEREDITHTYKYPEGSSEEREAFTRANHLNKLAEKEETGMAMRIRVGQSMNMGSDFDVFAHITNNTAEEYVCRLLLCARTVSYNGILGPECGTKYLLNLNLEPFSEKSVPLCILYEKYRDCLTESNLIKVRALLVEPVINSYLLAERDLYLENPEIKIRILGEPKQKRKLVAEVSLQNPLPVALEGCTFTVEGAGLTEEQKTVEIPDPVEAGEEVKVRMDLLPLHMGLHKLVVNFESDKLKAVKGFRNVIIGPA

human TG2 [2] = target: T2, human TG2 (Homo sapiens, UniProt P21980); assay: TG2 transamidation activity assay; type: biochemical
T2 sequence (P21980 1-687): T1 sequence (P21980 1-687 C230S) with S230C
Outline: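 Transamidation was measured with TG2 immobilized on fibronectin, in 50 mM Tris, 1 mM EDTA, pH 7.6, 22 °C. After timed exposure to oxidant, activity was read relative to untreated enzyme. Single-exponential fits gave k′. Ki and kinh/Ki came from the dependence of k′ on inhibitor concentration.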

human TG2 [3] = target: T2, human TG2; assay: TG2 deamidation activity assay; type: biochemical; conditions: for kinh/Ki (bimolecular rate constant for TG2 oxidation): deamidation activity assay, 50 mM Tris, 1 mM EDTA, TG2 10 μM
Outline: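 Human TG2 was expressed in and purified from E. coli and held at 10 μM in 50 mM Tris, 1 mM EDTA, pH 7.6, 22 °C, with disulfide oxidant. Aliquots taken at 2.5–120 min were diluted 10-fold into assay buffer. Deamidation activity was read relative to oxidant-free enzyme, in three technical replicates. Single-exponential fits gave k′. kinh/Ki came from the slope of k′ versus [I0], and Ki from fitting k′ versus [I0].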

| Structure (SMILES) | kinh/Ki (TG2) | retained deamidation activity of C230S mutant [1] | Ki (human TG2 [2]) | kinh/Ki (bimolecular rate constant for TG2 oxidation) (human TG2 [2]; transamidation activity assay, 50 mM Tris, 1 mM EDTA, pH 7.6, 22 °C (disulfiram: TG2 50 nM, disulfiram 10 μM, 2.5% DMSO)) | Ki (human TG2 [3]) | inactivation of WT TG2 (deamidation activity) (human TG2 [3]; 10-fold molar excess of cystamine, 30 min, pH 7.6, 22 °C) | kinh/Ki (bimolecular rate constant for TG2 oxidation) (human TG2 [3]; pH 7.6, 22 °C) |
| --- | --- | --- | --- | --- | --- | --- | --- |
| O=C(NC[C@@H]1CC(Br)=NO1)[C@@H]1CCCN1C(=O)OCc1cnc2ccccc2c1 [ERW1041E] | 267 M⁻¹ s⁻¹ | – | – | – | – | – | – |
| NCCSSCCN [cystamine] | – | > 85% | > 100 µM | 28.3 M⁻¹ s⁻¹ | > 600 µM | completely inactivated | 20 M⁻¹ s⁻¹ |
| N[C@@H](CSSC[C@H](N)C(=O)O)C(=O)O [cystine] | – | – | – | – | – | – | 4.83 M⁻¹ s⁻¹ |
